HNF4A DNA FP: change in binding of human HNF4A to DNA, primary screen, biochemical, fluorescence polarization, FITC-DNA. activity change, % at 10 µM. hit rate 0.3% among 360,000. Hepatocyte nuclear factor 4-alpha (Homo sapiens), P41235. 1 h. AID 1224865, 2016; in the data active = activity change above about 30%, passing the limit was not always enough
TPT1 inhibitor: Candida albicans TPT1 enzyme inhibitors, primary screen, biochemical, fluorescence polarization; inhibition, % at 5 µM; tRNA 2'-phosphotransferase TPT1 (Candida albicans SC5314); recombinant caTPT1, FP RNA substrate dephosphorylation; hit rate 0.81% among 300,000;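 active = inhibition above the mean of all tested compounds plus 3 SD, set per screening campaign, cut at about 24% in these data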
aDG glyco up: activators of alpha-DG glycosylation, primary screen, uHTS, Pro5-aDG cells, AlphaScreen. alpha-DG glycosylation AlphaScreen (IIH6); 0% Pro5, 100% B10-LARGE cell signal. activation, % at 10 µM. hit rate 0.22% among 360,000;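 active = activation of at least 8% versus controls, or a plate z-score of at least 8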;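 note: Pro5 are CHO cells carrying HIG-tagged alpha-DG that lacks glycosylation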
Rpn11 inh: Rpn11 (PSMD14) deubiquitinase inhibitors, primary screen, biochemical, fluorescence polarization, uHTS; hit rate 0.59% among 360,000; inhibition, % at 20 µM; AID 588493, 2011; human 26S proteasome, Ub4-pepOG fluorescence polarization; 20S core pre-blocked with epoxomicin;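 active = inhibition at 20 µM, scaled to each plate's controls, above about 33%, limit read from the data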
Target sequence (O00487 whole entry, looked up): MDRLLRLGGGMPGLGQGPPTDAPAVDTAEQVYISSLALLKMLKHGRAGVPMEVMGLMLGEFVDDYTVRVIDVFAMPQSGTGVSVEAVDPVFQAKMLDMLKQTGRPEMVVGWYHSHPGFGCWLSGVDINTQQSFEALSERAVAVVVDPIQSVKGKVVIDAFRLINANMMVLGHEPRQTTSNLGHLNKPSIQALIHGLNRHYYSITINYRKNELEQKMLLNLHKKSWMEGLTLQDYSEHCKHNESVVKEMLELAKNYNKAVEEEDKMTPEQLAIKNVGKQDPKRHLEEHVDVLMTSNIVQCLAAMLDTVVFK
Xi reactivation: activators of inactive X chromosome reactivation, primary screen, imaging, XiGFP fibroblasts, GFP high-content imaging, set 2 | hit rate 0.055% among 360,000 | XiGFP mouse fibroblasts, % GFP-positive cells imaging, 3 d; cells co-treated with 5-aza-dC sensitizer; scaled so ellipticine positive control = 100% | activation, % at 7.58 µM;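 active = mean normalized replicate activation at least 10% and every replicate at or above 10%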
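System: 68-5-11 XiGFP fibroblast line | Buffer or medium: DMEM containing 5-aza-dC | Compound: Single point | Times: Compounds 3 days, fix/stain 15 min at room temperature | Benchmarks: Positive control ellipticine, 6 µM final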
CSN inh: inhibitors of CSN-mediated cullin deneddylation, primary screen, biochemical, fluorescence polarization, uHTS | Purified CSN, SCF-Nedd8-OG deneddylation | inhibition, % at 12.5 µM | COP9 signalosome complex subunit 5 (Homo sapiens), Q92905 | hit rate 0.38% among 360,000;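 active = pattern-corrected inhibition above about 35%, with an unprinted fluorescence ratio check between 0.5 and 1.5, limit read from the data, passing the limit was not always enough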
Target sequence (Q92905 whole entry, looked up, one chain of several): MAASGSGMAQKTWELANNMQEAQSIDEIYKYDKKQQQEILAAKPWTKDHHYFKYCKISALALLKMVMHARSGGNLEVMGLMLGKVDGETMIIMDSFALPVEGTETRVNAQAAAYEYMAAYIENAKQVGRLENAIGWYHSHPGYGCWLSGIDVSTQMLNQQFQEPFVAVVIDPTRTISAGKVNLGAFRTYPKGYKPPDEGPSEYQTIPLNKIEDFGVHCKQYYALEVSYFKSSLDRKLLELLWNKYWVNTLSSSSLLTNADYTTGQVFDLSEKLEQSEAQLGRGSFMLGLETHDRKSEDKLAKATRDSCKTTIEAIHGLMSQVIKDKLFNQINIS
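assay system = purified human Csn5 enzyme expressed in HEK293T cells | amount = 0.24 nM enzyme | buffer or medium = Tris/NaCl/DTT buffer, pH 7.5 | reagent = 10 nM SCFSkp2-Nedd8OG | compound = one concentration, 12.5 µM, 0.25% DMSO | times = 90 min reaction at room temperature | signal = FP | read-out basis = % inhibition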
Rpn11 inh conf: Rpn11 (PSMD14) deubiquitinase inhibitors, confirmation, biochemical, fluorescence polarization, single concentration; inhibition, % at 20 µM; AID 602318, 2012; purified human 26S proteasome, Ub4-pepOG fluorescence polarization; proteasome pretreated with epoxomicin; hit rate 29% among 1,900; shares compounds with Rpn11 inh
MMP-2 inh: MMP-2 enzyme inhibition, confirmation, counter-screen for RPN11 inhibitor project, biochemical, fluorescence, single concentration; shares compounds with Rpn11 inh; recombinant MMP-2, FRET peptide cleavage fluorescence; inhibition, % at 20 µM; hit rate 4% among 1,900;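 note: human MMP-2 activated beforehand with APMA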
Thrombin FP: bovine thrombin protease inhibition, confirmation, counter-screen for Rpn11 inhibitor project, biochemical, fluorescence polarization, single concentration | hit rate 13% among 1,900 | AID 602333, 2012 | inhibition, % at 20 µM | bovine thrombin cleavage of Ub4-pepOG | shares compounds with Rpn11 inh;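 active = mean inhibition at least 40% at 20 µM, or signal 3 deviations below plate average, so some actives read negative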
Numbers stand for hits. This is a sample that favours compounds with a hit; in the whole collection about 1.3% have one here. Cut-off read from the data, not from the text of the source, unless noted: active = inhibition above about 40%; inactive = the rest.

For Cc1ccsc1/C=N/n1c(-c2cc(-c3ccccc3)n[nH]2)n[nH]c1=S the results were HNF4A DNA FP inactive, TPT1 inhibitor inactive, aDG glyco up inactive, Rpn11 inh 53, Xi reactivation inconclusive, CSN inh inactive, Rpn11 inh conf 100, MMP-2 inh inactive and Thrombin FP inactive.
Screening CCCCn1c(NC(=O)CC)c(C#N)c2nc3ccccc3nc21 returned HNF4A DNA FP inactive, TPT1 inhibitor inactive, aDG glyco up inactive, Rpn11 inh 189.4, CSN inh inactive, Rpn11 inh conf inactive, MMP-2 inh inactive and Thrombin FP inactive.
`CCCNC(=O)Nc1ccc2c(c1)OC[C@H](C)N(CC1CCCC1)C[C@@H](C)[C@H](OC)CN(C)C2=O` gave Xi reactivation inactive.
`C[C@]12c3[nH]c4cc(-c5ccco5)ccc4c3CCN1C(=O)[C@@H](CC(=O)NCC13CC4CC(CC(C4)C1)C3)C[C@@H]2C(=O)N1CCCCC1` gave HNF4A DNA FP inactive, aDG glyco up inactive, Rpn11 inh 39, Xi reactivation inactive, CSN inh inactive, Rpn11 inh conf inactive, MMP-2 inh inactive and Thrombin FP inactive.
Cc1cccc(N2CCN(S(=O)(=O)c3cc4c(cc3Cl)NC(=O)CO4)CC2)c1C was read as HNF4A DNA FP inactive, TPT1 inhibitor inactive, aDG glyco up inactive, Rpn11 inh 43.7, Xi reactivation inactive, CSN inh inactive, Rpn11 inh conf inactive, MMP-2 inh inactive and Thrombin FP inactive.
`COc1ccc(-c2ccc3sc4ccccc4c(=O)c3c2)cn1` gave HNF4A DNA FP inactive, TPT1 inhibitor inactive, aDG glyco up inactive, Rpn11 inh 124, Xi reactivation inactive, CSN inh inactive, Rpn11 inh conf inactive, MMP-2 inh inactive and Thrombin FP inactive.
Screening O=C(Nc1ccc(O)cc1)c1ccccc1OCc1ccccc1 returned HNF4A DNA FP inactive, aDG glyco up inactive, Rpn11 inh inactive, Xi reactivation inactive and CSN inh inactive.
For CCOc1ccc(C(=O)N/N=C/c2cc(Cl)ccc2[N+](=O)[O-])cc1 the results were HNF4A DNA FP inactive, TPT1 inhibitor inactive, aDG glyco up inactive, Rpn11 inh 58.7, Xi reactivation inactive, CSN inh inactive, Rpn11 inh conf 41.4, MMP-2 inh inactive and Thrombin FP inactive.
For COc1ccc(C2=NN(C(C#N)c3ccc(OC)c(OC)c3)C(c3ccccc3)C2)cc1 (stereo unspecified) the results were HNF4A DNA FP inactive, TPT1 inhibitor inactive, aDG glyco up inactive, Rpn11 inh 66, CSN inh inactive, Rpn11 inh conf inactive, MMP-2 inh inactive and Thrombin FP inactive.
Cc1ccc(S(=O)(=O)c2cc3ccccc3oc2=O)cc1 was read as HNF4A DNA FP inactive, TPT1 inhibitor inactive, aDG glyco up inactive, Rpn11 inh inactive, Xi reactivation inactive and CSN inh inactive.
For CCC(=O)N(C)C[C@H]1Oc2cc(C#CC3(O)CCCC3)ccc2S(=O)(=O)N([C@H](C)CO)C[C@H]1C the results were Xi reactivation inactive.
COc1ccc(CCNC(=O)CN(C2CCCCC2)S(C)(=O)=O)cc1 was read as HNF4A DNA FP inactive, TPT1 inhibitor inactive, aDG glyco up inactive, Rpn11 inh 114, CSN inh inactive, Rpn11 inh conf inactive, MMP-2 inh inactive and Thrombin FP inactive.
`CN1CCc2c(sc(NC(=O)CS(=O)(=O)c3ccccc3)c2C(N)=O)C1` gave HNF4A DNA FP inactive, TPT1 inhibitor inactive, aDG glyco up inactive, Rpn11 inh inactive, Xi reactivation inactive and CSN inh inactive.
Screening COc1ccc(-n2nc3c(N4CCC(C(=O)N5CCCCCC5)CC4)nnc(C)c3c2C)cc1 returned HNF4A DNA FP inactive, TPT1 inhibitor inactive, aDG glyco up inactive, Rpn11 inh 55, Xi reactivation inactive, CSN inh inactive, Rpn11 inh conf inactive, MMP-2 inh inactive and Thrombin FP inactive.
COc1ccc(S(=O)(=O)NCc2cccnc2)cc1 was read as HNF4A DNA FP inactive, TPT1 inhibitor inactive, aDG glyco up inactive, Rpn11 inh inactive, Xi reactivation inactive and CSN inh inactive.
For Cc1ccc(N(CC(=O)N/N=C/c2ccc(OC3CSC3)cc2)S(=O)(=O)c2ccccc2)cc1 the results were HNF4A DNA FP inactive, TPT1 inhibitor inactive, aDG glyco up inactive, Rpn11 inh inactive and CSN inh inactive.
For O=c1cc(CN2CCCCCCC2)c2ccccc2o1 the results were HNF4A DNA FP inactive, aDG glyco up inactive, Rpn11 inh 45.5, Xi reactivation inactive, CSN inh inactive, Rpn11 inh conf inactive, MMP-2 inh inactive and Thrombin FP inactive.
`CCC(c1nnc(SCc2nc3ccccc3s2)n1Cc1ccccc1)N(C)C` (stereo unspecified) gave HNF4A DNA FP inactive, TPT1 inhibitor inactive, aDG glyco up inactive, Rpn11 inh inactive and CSN inh inactive.
Screening O=C(C[C@H]1C=C[C@H](NC(=O)Nc2ccc3c(c2)OCO3)[C@@H](CO)O1)NCCCN1CCOCC1 returned Xi reactivation inactive.
C/C=C/c1cccc(-c2nc(C(=O)NC3CCC3)cc3c2[C@H](CCO)N([S@@](=O)C(C)(C)C)C3)c1 was read as Xi reactivation inactive.
Screening O=C(Nc1ccccc1-c1nc2ccccc2s1)C1=COCCO1 returned HNF4A DNA FP inactive, TPT1 inhibitor inactive, aDG glyco up inactive, Rpn11 inh 61.8, Xi reactivation inactive, CSN inh inactive, Rpn11 inh conf inactive, MMP-2 inh inactive and Thrombin FP inactive.
`O=C(C[C@@H]1CC[C@H]2[C@@H](COC[C@@H](O)CN2Cc2ccccc2F)O1)NCc1ccccc1F` gave Xi reactivation inactive.
O=C(O)c1ccc(/C=C/c2nc3sc4c(c3c(=O)[nH]2)CCC4)cc1 was read as HNF4A DNA FP inactive, TPT1 inhibitor inactive, aDG glyco up inactive, Rpn11 inh 73.2, Xi reactivation inactive, CSN inh inactive, Rpn11 inh conf 90.8, MMP-2 inh inactive and Thrombin FP 40.0.

Bioassay records deposited in PubChem BioAssay by several laboratories.
